Reference: ChEMBL document CHEMBL1142876, “Non-carboxylic analogues of arylpropionic acids: synthesis, anti-inflammatory activity and ulcerogenic potential” (Eur J Med Chem, 2007)

Tests used:
Rattus norvegicus [1] = experiment: Antiinflammatory activity against carrageenan-induced paw edema in Albino rat at 30 mg/kg body weight, sc; format: functional; details: route subcutaneous
Method in brief: (§1)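 Rats from National Research Centre, acclimatised one week, 12 h light/dark, food and water ad libitum; groups of six. Right hind paw sub-plantar injection of 0.05 mL 1% carrageenan in saline. Drugs dissolved in DMSO, given subcutaneously; vehicle controls got DMSO. Paw volume measured before and 0.5, 1.5, 2, 3, 6, 8 h post-carrageenan; edema AUC by trapezoidal method, mean ± S.E.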

Rattus norvegicus [2] = experiment: Toxicity assessed as ulcerogenic effect in Albino rat at 30 mg/kg, po twice a day after 3 days; format: organism-based; set-up: dose 30 mg/kg, route oral; details: in vivo, 72 h
Method in brief: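 Male albino rats, 150–200 g, fasted 12 h (water ad libitum), six per group. Oral dosing in two equal doses of 30 mg/kg at 0 and 12 h for three successive days; controls received 1% gum acacia orally. Killed with diethyl ether 6 h after final dose; stomach opened along greater curvature, saline-washed, examined under 3× lens for hyperemia, haemorrhage or ulcer. % ulceration = ulcer-bearing animals/group total ×100.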

Rattus norvegicus [3] = experiment: Antiinflammatory activity against carrageenan-induced paw edema in Albino rat at 200 mg/kg body weight, sc; format: functional; details: route subcutaneous; method in brief: as §1

SMILES	Activity (Rattus norvegicus [1]) [%]	Activity (Rattus norvegicus [2]) [%]	Activity (Rattus norvegicus [3]) [%]
CC(C)Cc1ccc(C(C)c2nnc(Nc3ccc(Br)cc3)[nH]2)cc1 (centres undefined)	69.52	33.3	–
COc1ccc2c(c1)c(CC(=O)O)c(C)n2C(=O)c1ccc(Cl)cc1 [INDOMETHACIN]	–	100	–
CC(C)Cc1ccc(C(C)C(=O)O)cc1 (centres undefined) [IBUPROFEN]	86.07	–	–
CC(C)Cc1ccc(C(C)c2nnc(Nc3cccc(Cl)c3)[nH]2)cc1 (centres undefined)	70.86	–	–
CC(C)Cc1ccc(C(C)c2nnc3sc(S)nn23)cc1 (centres undefined)	72.1	–	–
CC(c1ccc(-c2ccccc2)c(F)c1)c1nnc(Nc2cccc(Cl)c2)[nH]1 (centres undefined)	69.65	0	–
COc1ccc2cc(C(C)c3nnc(Nc4cccc(Cl)c4)[nH]3)ccc2c1 (centres undefined)	66.8	0	–
COc1ccc2cc(C(C)c3nnc(Nc4ccc(Br)cc4)[nH]3)ccc2c1 (centres undefined)	69.67	–	–
CC(c1ccc(-c2ccccc2)c(F)c1)c1nnc(Nc2ccc(Br)cc2)[nH]1 (centres undefined)	68.36	0	–
C[C@]12CCC(=O)C=C1CC[C@@H]1[C@@H]2[C@@H](O)C[C@@]2(C)[C@H]1CC[C@]2(O)C(=O)CO [HYDROCORTISONE]	–	–	73.39
